Each block holds one compound with its values, some of them ahead of it.
Legend:
[1] = test system: platinum-resistant colorectal tumours; conditions: cited from earlier work
[2] = test system: metastases of solid tumours; conditions: cited from earlier work
[3] = test system: cisplatin-resistant ovarian and testicular cancer cell lines; conditions: cited from earlier work
A431 carcinoma cells = experiment: Dark and light toxicity with a 740 nm LED lamp, phase contrast images; type: cell-based, human
[4] = Stability in aqueous media by ESR and 51V NMR spectroscopy; type: physicochemical
Outline: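 A 50 mM DMSO stock was diluted to 4.0 mM in DI water (pH 7.19) and kept in subdued light at room temperature. ESR spectra were recorded at room temperature immediately and at 24, 48 and 72 h. 51V NMR spectra of the 4.0 mM solutions were taken at 0, 24, 48 and 72 h and at seven days. Control: 4.0 mM NaVO3, pH 7.19.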

HFF cells = experiment: Dark and light toxicity with a 740 nm LED lamp, phase contrast images; type: cell-based, human; conditions: for light enhancement of cytopathic effect compared to dark toxicity, HFF: 740 nm red light 60 minutes, then 24 hours dark
fibrosarcoma cells = conditions: room-light or red-light exposure; cited from earlier work
[5] = test system: murine embryonic fibroblasts; conditions: room-light or red-light exposure; cited from earlier work
[6] = test system: amelanotic malignant melanoma cells; experiment: Dark and light toxicity with a 60 W tungsten lamp, phase contrast images; type: cell-based, human
Outline: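 ATCC amelanotic melanoma line (from a person) grown at 37 °C, 5% CO2 in high-glucose DMEM with 10% FBS, 0.5% pen-strep, 1% glutamine and 1% non-essential amino acids. 10^5 cells/well seeded; after 24 h, medium swapped for test compound at 5 or 20 µM. After 24 h, cells irradiated 30 min with a 60 W tungsten lamp or kept dark. Phase-contrast images at 10x taken 3 h later. Untreated cells served as control.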

[7] = 4.0 mM in water, pH 7.19, room temperature, day seven

Compound: [Cl-].[Cl-].[Cl-].[Cl-].[Ru+3].c1ccc2[nH][nH+]cc2c1.c1ccc2[nH]ncc2c1.c1ccc2[nH]ncc2c1 [KP1019]
activity against platinum-resistant colorectal tumours [1]: excellent activity

Compound: CS(C)=O.[Cl-].[Cl-].[Cl-].[Cl-].[Ru+3].c1c[nH+]c[nH]1.c1c[nH]cn1 [NAMI-A]
activity against development and growth of metastases of solid tumours [2]: particularly active

Compound: Cc1ccnc2c1ccc1c(C)ccnc12.Cc1ccnc2c1ccc1c(C)ccnc12.O=S(=O)([O-])[O-].[O]=[V+2] [metvan, bis(4,7-dimethyl-1,10-phenanthroline)sulfatooxovanadium(IV)]
effectiveness against cisplatin-resistant ovarian and testicular cancer cell lines [3]: highly effective

change in intensity of ESR spectra ([4]; 4.0 mM in water, pH 7.19, room temperature, 0, 24, 48, and 72 hours): no decrease in intensity | vanadium(V) species by 51V NMR [4, 7]: a weak, broad peak at −543 ppm | vanadium(V) species by 51V NMR ([4]; 4.0 mM in water, pH 7.19, room temperature, up to 72 hours): absence of any vanadium(V) species | stability in aqueous media (oxidation of vanadium(IV) centre) ([4]; standing at room temperature, pH 7.19): considerable stability
Compound: [Ru(pbt)2(phen2DTT)VO(sal-L-tryp)]Cl2
changes in cell morphology of A431 cells (A431 carcinoma cells; 5 μM, dark and light exposure): only slight changes in cell morphology | cytopathic effect on A431 cells (A431 carcinoma cells; 20 μM): anticancer cytopathic effect | light enhancement of cancer cell death compared to [Ru(pbt)2(tpphz)VO(sal-L-tryp)]Cl2 treated cells (A431 carcinoma cells; 740 nm light, A431): more pronounced light enhancement of cancer cell death | light enhancement of cytopathic effect compared to dark toxicity, A431 (A431 carcinoma cells; 740 nm red light 60 minutes, then 24 hours dark): light enhanced cytopathic effects | changes in morphology of HFF cells (HFF cells; 5 μM and 20 μM, dark and light exposure): only minor changes in morphology | light enhancement of cytopathic effect compared to dark toxicity, HFF (HFF cells): no effect

vanadium(V) species by 51V NMR [4, 7]: a weak, broad peak at −543 ppm
Compound: [Ru(pbt)2(tpphz)VO(sal-L-tryp)]Cl2
light enhancement of cytopathic effect compared to dark toxicity, HFF (HFF cells): no effect

Compound: sodium diaqua-4,4',4”,4”'tetrasulfophthalocyaninecobaltate(II) [Na4[Co(tspc)(H2O)2]]
cytotoxic activity (fibrosarcoma cells): no cytotoxic activity | cytotoxic activity [5]: no cytotoxic activity | apoptosis of melanoma cells, dark ([6]; 5.0 and 20.0 μM, incubated in the dark one day): do not show significant apoptosis | impact on melanoma cells under illumination ([6]; 5 or 20 μM, 60 W tungsten lamp 30 minutes): no impact
